The text below walks through data of ChEMBL document CHEMBL2086299, “Melanogenesis inhibitory and fibroblast proliferation accelerating effects of noroleanane- and oleanane-type triterpene oligoglycosides from the flower buds of Camellia japonica” (2012).

Format in all cases: functional
Common to all, as to parameters: scale not given: the % may be the effect or the level left

A short description of test [1]: Inhibition of melanogenesis in theophylline-stimulated mouse B16-4A5 cells at 10 uM after 72 hrs by microplate reader. The essentials: (§1)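 B16 melanoma 4A5 cells seeded 2.0 × 10^4 cells/well in 24-well plates and cultured 24 h. Then 72 h with compound plus 1 mM theophylline (DMSO, final 0.1%). Cells trypsin/EDTA-harvested, washed, lysed in 1 M NaOH (80 °C, 30 min). Lysate melanin read by OD at 405 nm (ref 655 nm). Inhibition (%) = [(A − B)/A] × 100 versus vehicle. Mean ± SEM, n = 4.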

Test [2] is described as follows: Inhibition of melanogenesis in theophylline-stimulated mouse B16-4A5 cells at 20 uM after 72 hrs by microplate reader. The essentials: as §1
The nature of test [3]: Inhibition of melanogenesis in theophylline-stimulated mouse B16-4A5 cells at 40 uM after 72 hrs by microplate reader. An outline of the steps: as §1

As to `OC[C@H]1O[C@@H](Oc2ccc(O)cc2)[C@H](O)[C@@H](O)[C@@H]1O` [ARBUTIN], the Activity in test [1] is reported as -0.1%; in test [2], 13.3%; in test [3], 18%.
